Source: PubChem BioAssay (several laboratories)
ERb coact inh = blocks coactivator binding to human estrogen receptor beta; Q92731; 1.3% of 86,000 active; TR-FRET ER-beta LBD / SRC1-Cy5 peptide binding; receptor agonist-loaded with 1 µM estradiol; AID 633; inhibition, % at 25.6 µM;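 active = compounds whose percent inhibition of the receptor-coactivator binding signal exceeds about 50% in the single-dose screen, limit read from the data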;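 note: 0% = receptor plus peptide wells without compound and 100% = peptide-only wells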
ERa coact inh = blocks coactivator binding to human estrogen receptor alpha. P03372. TR-FRET ER-alpha LBD / SRC-1 peptide, estradiol-bound. inhibition, % at 25.6 µM. 1.7% of 86,000 active; in the data active = inhibition above about 50%;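 note: 0% = receptor plus peptide control and 100% = peptide only without receptor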
Target sequence (P03372 whole entry, looked up, the tested form may be a part): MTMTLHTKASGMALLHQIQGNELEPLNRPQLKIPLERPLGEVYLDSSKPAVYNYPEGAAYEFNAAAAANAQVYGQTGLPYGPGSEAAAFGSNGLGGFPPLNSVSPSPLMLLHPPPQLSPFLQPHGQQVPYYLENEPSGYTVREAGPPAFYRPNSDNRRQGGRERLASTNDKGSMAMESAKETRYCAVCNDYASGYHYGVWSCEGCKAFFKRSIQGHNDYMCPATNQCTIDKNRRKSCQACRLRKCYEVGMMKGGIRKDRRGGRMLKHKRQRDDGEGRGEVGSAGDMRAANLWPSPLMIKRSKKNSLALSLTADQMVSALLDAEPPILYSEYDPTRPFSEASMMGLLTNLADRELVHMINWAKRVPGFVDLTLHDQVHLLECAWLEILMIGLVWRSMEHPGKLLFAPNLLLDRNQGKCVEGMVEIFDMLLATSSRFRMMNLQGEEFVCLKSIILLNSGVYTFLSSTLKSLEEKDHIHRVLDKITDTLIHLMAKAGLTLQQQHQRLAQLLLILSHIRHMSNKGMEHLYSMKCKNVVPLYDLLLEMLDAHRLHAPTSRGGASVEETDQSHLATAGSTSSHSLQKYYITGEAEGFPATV
ERa SRC1 pot = ER-alpha (human) coactivator binding potentiation | P03372 | TR-FRET ERalpha-LBD/SRC-Cy5 coactivator binding, 2 h; 100 = basal binding, no effect | coactivator binding (% of control), % at 25.6 µM | 1.3% of 86,000 active | AID 639; in the data active = activity above about 200%;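 note: binding measured in presence of low estradiol as agonist stimulus; 0% = peptide alone without receptor and 100% = receptor with peptide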
H69AR inhibit = growth inhibitors of human H69AR lung tumor cells; viability, % at 10 µM; 6% of 85,000 active; H69AR lung tumor viability, ATP luminescence, 72 h; stronger effect = lower value;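 active = viability at or below 40%; inactive = viability above 40%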;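 note: multidrug resistant small cell line overexpressing MRP-1 efflux transporter; 100% = mean luminescence of untreated control wells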
HUVEC prolif 384 = blocks proliferation of human endothelial cells; HUVEC proliferation, CellTiter-Glo luminescence, 72 h; stronger effect = lower value; viability, % at 10 µM (by protocol); 1.1% of 86,000 active;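 active = viability at or below 30%; inactive = viability above 30%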;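 note: 100% = median luminescence of DMSO-only cell control wells on each plate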
Fibroblast inh = blocks proliferation of human lung fibroblasts; AID 719; LL 47 human lung fibroblast viability, ATP luminescence; stronger effect = lower value; viability, % at 10 µM; 1.1% of 85,000 active;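 active = viability at or below 50% in the single dose screen; inactive = viability above 50%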;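 note: compound exposure lasted 72 h before the ATP readout; 100% = median luminescence of untreated cell-only wells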
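Assay system: human lung fibroblast line LL 47, low passage. Input: 1,150 fibroblasts seeded per well. Times: overnight cell rest, 72 h compound treatment at 37 °C. Evaluation: % viability of median cell-only signal. Technique: luminescent ATP detection, CellTiter-Glo. Control set: cell-only wells, no compound.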
Starred values were filed as active, the others as inactive; · = no result shown; [ ] = another dose, or the depositor's remark. Sampled rows, rich in hits. Any-hit rate of the full collection: about 9.2%.

SMILES	ERb coact inh	ERa coact inh	ERa SRC1 pot	H69AR inhibit	HUVEC prolif 384	Fibroblast inh
O=C(Nc1ccc2nc(-c3ccco3)[nH]c2c1)c1ccco1	8	2	155	81	92	96
COC(=O)c1ccc(Cn2nnc3c(sc4nc(N5CCOCC5)c5c(c43)CCCC5)c2=O)o1	-2	-5	106	46	73	81
Cn1c(-c2c(N)n(CCCc3ccccc3)c3nc4ccccc4nc23)nc2ccccc21	-2	-2	104	23*	73	91
O=C(OCC(=O)N1CCc2ccccc21)C1=COCCO1	-4	-1	126	28*	94	99
CC(=O)N1c2ccccc2C(C)(C)C2CCC(C)CC21 (configuration not stated)	-7	-28	101	90	94	103
CCOC(=O)N1CCN(C(=O)c2ccc(C)c(S(=O)(=O)Nc3ccccc3)c2)CC1	-7	-10	111	36*	93	89
CCCNC(=O)Nc1cc(OCC)c(N2CCOCC2)cc1OCC	2	8	92	93	101	105
CCN1CCc2nc(SCC(=O)Nc3ccc(OC)cc3)c(C#N)cc2C1	5	39	11	102	106	101
COc1cc(NC(=O)c2ccccc2)c(OC)cc1NC(C)=O	-4	-45	88	105	96	90
CC1(C)CC(=O)C2=C(C1)N(Cc1cccnc1)C(=O)C2(NC(=O)c1ccc(F)cc1)C(F)(F)F (configuration not stated)	-5	5	105	98	109	92
Cc1cc(-n2ccnc2)n2c(nc3ccccc32)c1C#N	6	4	69	89	92	91
Cc1noc(C)c1CSCC(=O)OCC(=O)Nc1sccc1C#N	54*	55*[fluorescence artefact?]	54	93	99	91
Cc1nc2ccccc2n1CCc1nc2c3ccccc3nc(SCC#N)n2n1	30	36	175	22*	28*	77
Cc1ccc(/C=N/Nc2ncc(Cl)cc2Cl)s1	-10	-7	104	50	62	47*
C#CCOC(=O)c1ccccc1C(=O)OCC#C	-10	5	117	106	101	97
Fc1ccccc1N1CC(c2ccccc2)C(c2cccs2)=N1 (configuration not stated)	-4	6	108	88	125	92
Cc1cc(C)c(C(=O)CSc2n[nH]c(=O)n2C2CC2)cc1C	-4	-3	100	97	106	105
COc1ccc(/C=C2\CCc3ccccc3C2=O)cc1Cn1nc(C)cc1C	-5	45	93	15*	87	80
CN=C1CC(C)(C)CC(=O)/C1=C(/O)CCC(=O)NC	2	0	109	114	85	93
Cc1cc(NC(=O)c2cc(-c3ccccn3)nc3ccccc23)no1	-13	-7	88	83	94	93
O=C(CCn1c(=S)[nH]c2ccccc2c1=O)N1CCN(c2ccccn2)CC1	-5	6	124	93	85	105
CCOC(=O)c1cnc(SCC(=O)Nc2ccccc2N2CCOCC2)nc1N	-14	-6	100	92	100	85
COc1cccc(Nc2nc(N)nc(-c3oc4ccccc4c3C)n2)c1	-8	-8	108	17*	38	65
CC1CCCC/C1=N\NS(=O)(=O)c1ccc(Br)cc1 (configuration not stated)	3	2	105	97	101	98
COc1ccc(-n2c(NCCN(C)C)nc3sc4c(c3c2=O)CCCCC4)cc1	-8	4	91	52	76	80
SMILES	ERb coact inh	ERa coact inh	ERa SRC1 pot	H69AR inhibit	HUVEC prolif 384	Fibroblast inh
COc1ccc(-n2c(SCC(=O)NC3CCCCC3)nc3ccsc3c2=O)cc1	41	19	214*[fluorescence artefact?]	81	82	88
N#Cc1c(N)sc(=S)c2c1CCCCC2	57*[fluorescence artefact?]	36	51	89	85	96
CN(C)C=Nc1ncc2c([nH]c3ccccc32)c1C#N	5	-6	123	69	59	89
O=C(c1cc2ncc(Br)cn2n1)N1CCOCC1	58*	49	36	100	103	98
COc1ccc2nc(NC(=O)Cc3cccs3)sc2c1	22	15	67	80	88	96
Cc1cccc(N2CCN(C(=O)c3ccc4nc(-c5ccco5)c(-c5ccco5)nc4c3)CC2C)c1 (configuration not stated)	36	24	77	54	23*	87
Cc1ccc(C(=O)N/N=C2\SCC(=O)N2c2cc(C)ccc2C)cc1	7	16	150	108	108	99
Cc1ccc(-c2nnn(CC(=O)N(Cc3cccs3)C(C(=O)NC3CCCC3)c3ccncc3)n2)cc1 (configuration not stated)	-5	-8	94	29*	76	64
COc1ccc(C2C3=C(CCCC3=O)Nc3nc4ccccc4n32)c(OC)c1OC (configuration not stated)	4	2	106	95	102	106
CC(C)CCn1cnc2c([nH]c3cccc(Cl)c32)c1=O	17	15	596*[fluorescence artefact?]	69	83	103
CCOc1cc(N2CCOCC2)c(OCC)cc1NC(=O)COc1ncnc2ccc(Br)cc12	27	54*[fluorescence artefact?]	77	47	73	42*
CCOc1ccc(Br)cc1/C(C)=N\NC1=NCCN1	14	23	80	18*	58	52
O=c1c2ccccc2nc2ccc(NCc3ccco3)nn12	47	36	68	39*	85	88
CC1(C)CCCC2=C1CC1C(=O)N(O)C(=O)C1C2 (configuration not stated)	89*	0	119	101	103	100
COC(=O)c1ccccc1NC(=O)c1sc(N)nc1C	4	10	103	95	87	97
Cc1ccc(C(=O)Nc2sc3c(c2C(=O)NCc2ccco2)CCCC3)cc1	10	7	141	11*	44	96
CC(C)(C)NC(=O)C(c1ccco1)N(C(=O)Cn1nnc(-c2ccc(F)cc2)n1)c1ccccc1F (configuration not stated)	2	-2	122	107	101	105
Cc1c(-c2nc(N)nc(Nc3ccccc3F)n2)oc2ccccc12	1	-3	131	20*	79	78
O=C(Nc1nc(-c2cccs2)cs1)c1ccc(S(=O)(=O)N2CCCCC2)cc1	-4	-2	235*	78	80	94
COC(=O)Cn1c(=O)c2c(nc3n2CC(C)CN3c2ccc(C)c(C)c2)n(C)c1=O (configuration not stated)	-11	-9	98	85	84	96
CCC(CC)c1nnc(NC(=O)c2ccc(N3CCCC3=O)cc2)s1	7	2	155	91	109	107
N#Cc1c(SCC(N)=O)nsc1SCc1ccccc1Cl	99*[fluorescence artefact?]	11	105	92	80	93
